In brackets after ≈: the same amount, converted by molar mass.
How the values were obtained:
[1] = target: T1, Hematopoietic prostaglandin D synthase (Homo sapiens, UniProt O60760); assay: Binding affinity to human HPGDS expressed in Escherichia coli using 1-phenylpyrazole-4-carboxylic acid/6-(3-fluorophenyl)pyridine-3-carboxamide as reporter probe by ligand-observed 1D NMR T1rho binding assay
Summary of the method: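 Ligand-observed NMR displacement of reporter molecules from recombinant E. coli-expressed wild-type hH-PGDS. Active-site binding of the reporters was confirmed by competition with a known inhibitor. Kd was calculated from the extent of reporter displacement at two compound concentrations, using the experimentally determined reporter and compound concentrations in an exact mathematical expression. Values are means of at least two independent experiments.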

[2] = target: T1, Hematopoietic prostaglandin D synthase; assay: Inhibition human HPGDS expressed in Escherichia coli assessed as reduction in GST enzymatic activity using MCBL and glutathione incubated for 30 mins by fluorescence based assay
Summary of the method: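 Compound was preincubated 30 min with enzyme at 1.5 µg/ml in 50 mM Tris, 2 mM MgCl2, 0.1% CHAPS. MCBL (0.4 mM, added solution) and glutathione were then added, and fluorescence (ex 360/em 460) was read at once and again after 30 min. Readings were normalised to DMSO wells (0%) and a control inhibitor (100%). Values are means of at least two independent experiments.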

[3] = target: T1, Hematopoietic prostaglandin D synthase; assay: Binding affinity to human HPGDS expressed in Escherichia coli by isothermal titration calorimetry
Summary of the method: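 Recombinant wild-type hH-PGDS, expressed in E. coli and purified by cation exchange and gel filtration. Ligand, typically 500 µM at experimentally determined concentration, titrated in 2 µL aliquots into 30–40 µM protein. Reverse titrations (protein into ligand) used where ligand solubility was low. Values are means of at least two independent experiments.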

[4] = Solubility of the compound; type: physicochemical
[5] = target: T1, Hematopoietic prostaglandin D synthase; assay: Inhibition HPGDS in human MEG01 cells assessed as reduction in PGD2 production incubated for 30 mins followed by stimulation with 5 uM ionomycin for 30 mins by enzyme immunoassay method; type: cell-based, MEG-01
Summary of the method: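 MEG-01 cells were differentiated with 0.1 µM PMA for 16 h, then plated. Inhibitor was added in concentration response, 10 µM–0.15 nM, for 30 min at 37 °C, followed by 5 µM ionomycin for 30 min at 37 °C. Secreted PGD2 in the medium was quantified by PGD2-MOX EIA.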

[6] = target: T1, Hematopoietic prostaglandin D synthase; assay: Inhibition fluorescein-conjugated ligand binding to human HPGDS expressed in Escherichia coli by fluorescence polarization assay
Summary of the method: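 Recombinant E. coli-expressed hH-PGDS. Displacement of a fluorescein-conjugated potent hH-PGDS inhibitor by compound was followed in dose-response by fluorescence polarization, excitation 470 nm and emission 530 nm. The assay was adapted from a commercial kit.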

T1 sequence (O60760 whole entry): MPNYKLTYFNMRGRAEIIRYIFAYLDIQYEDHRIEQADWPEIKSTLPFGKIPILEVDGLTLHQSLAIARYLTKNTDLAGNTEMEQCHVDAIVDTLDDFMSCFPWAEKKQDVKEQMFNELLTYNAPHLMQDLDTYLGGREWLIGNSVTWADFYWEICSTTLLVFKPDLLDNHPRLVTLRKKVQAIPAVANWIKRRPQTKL

| SMILES | Kd [1] [nM] | IC50 [2] [nM] | Kd [3] [nM] | solubility [4] [µM] | EC50 [5] [nM] | IC50 [6] [nM] |
| --- | --- | --- | --- | --- | --- | --- |
| O=C(NC1CCN(CC(F)(F)F)CC1)c1ccc(-c2cc[nH]c(=O)c2)nc1 | 200 | 70 |  |  |  |  |
| O=C(NC1CCN(CC(F)(F)F)CC1)c1ccc(N2CCCC2)nc1 | 200 | 230 |  |  |  |  |
| COc1cc(-c2ccc(C(=O)NC3CCN(CC(F)(F)F)CC3)cn2)ccn1 | 2000 |  |  |  |  |  |
| O=C(NC1CCN(CC(F)(F)F)CC1)c1ccc(Oc2ccccc2)nc1 | 60 | 31 |  |  |  |  |
| CN(C)c1ccc(C(=O)NC2CCN(CC(F)(F)F)CC2)cn1 | 14000 |  |  |  |  |  |
| O=C(NC1CCN(CC(F)(F)F)CC1)c1ccc(N2CCOCC2)nc1 | 400 | 320 |  |  |  |  |
| O=C(O)c1cnn(-c2ccccc2)c1 |  |  | 140000 |  |  |  |
| COc1cccc(-c2ccc(C(=O)NC3CCN(CC(F)(F)F)CC3)cn2)c1 | 44 | 60 | 12 | 4.2 (≈ 1.65 µg/mL) | 130 | 210 |
| c1ccc(-c2ncc(-c3cc[nH]n3)s2)cc1 | 51 | 23 | 300 | 1.4 (≈ 0.318 µg/mL) | 110 |  |
| O=C(NC1CCN(CC(F)(F)F)CC1)c1ccc(-c2cccc(=O)[nH]2)nc1 | 400 | 71 |  |  |  |  |
| NC(=O)c1ccc(-c2cccc(F)c2)nc1 |  |  | 800 |  |  |  |
| O=C(NC1CCN(CC(F)(F)F)CC1)c1ccc(N2CCCCC2)nc1 | < 100 | 48 |  |  |  |  |
| O=C1CN(c2ccc(C(=O)NC3CCN(CC(F)(F)F)CC3)cn2)CCN1 | 1000 | 590 |  |  |  |  |
| CC(C)(O)c1nc(-c2ccc(CNC(=O)c3cnc(-c4ccccn4)nc3)cc2)no1 | 23 | 70 | 35 |  | 74 |  |
| O=C(NC1CCN(CC(F)(F)F)CC1)c1ccc(N2CCNCC2)nc1 | 13000 |  |  |  |  |  |
| O=C(NC1CCN(CC(F)(F)F)CC1)c1ccc(-c2ccc(=O)[nH]c2)nc1 | 10000 |  |  |  |  |  |

The remaining lines, values ahead:

| Kd [1] [nM] | IC50 [2] [nM] | Kd [3] [nM] | solubility [4] [µM] | EC50 [5] [nM] | IC50 [6] [nM] | SMILES |
| --- | --- | --- | --- | --- | --- | --- |
| 9.5 | 200 | 20 | 2.6 (≈ 0.992 µg/mL) | 35 |  | O=C(NC1CCN(CC(F)(F)F)CC1)c1ccc(-c2cccc(F)c2)nc1 |
| 50 | 26 |  |  |  |  | O=C(CCc1cccnc1)Nc1cncc(-c2cccc3[nH]ccc23)c1 |
| 60 | 32 |  |  |  |  | CCC(=O)Nc1cncc(-c2cccc3[nH]ccc23)c1 |
| 340 | 300 | 210 | 95 (≈ 29.3 µg/mL) | 350 | 460 | CN(C)CCC(=O)Nc1cncc(-c2cccc3[nH]ccc23)c1 |
| 570 | 180 |  | 84 (≈ 27.1 µg/mL) |  | 820 | CN(C)CCCC(=O)Nc1cncc(-c2cccc3[nH]ccc23)c1 |
| < 20000 | 1200 |  |  |  |  | Cn1cncc1CC(=O)Nc1cncc(-c2cccc3[nH]ccc23)c1 |
| 650 | 170 |  | 77 (≈ 23.1 µg/mL) |  | 2900 | COCCCNC(=O)c1nc(-c2cccc3[nH]ccc23)no1 |
| 200 | 43 |  |  |  |  | O=C(Cn1cnnn1)Nc1cncc(-c2cccc3[nH]ccc23)c1 |
| 1000 | 130 |  |  |  |  | O=C(CCN1CCCCC1)Nc1cncc(-c2cccc3[nH]ccc23)c1 |
| 300 | 35 |  |  |  |  | O=C1CC[C@@H](C(=O)Nc2cncc(-c3cccc4[nH]ccc34)c2)N1 |

Reference: ChEMBL document CHEMBL3425475, “Identification of indole inhibitors of human hematopoietic prostaglandin D2 synthase (hH-PGDS)” (Bioorg Med Chem Lett, 2015)
